The values below come from publication PMC4010290 (Journal of Agricultural and Food Chemistry, 2014).

For assay [1], the target named is T1, Bovine serum albumin (BSA) (Bos taurus, UniProt P02769). Kind of assay: BSA fluorescence quenching. In kind it is binding. The following applies: for KSV (Stern–Volmer constant, BSA fluorescence quenching): 3 μM BSA, 22 °C.
The target of assay [2] is Bovine serum albumin (BSA), Trp134 and Trp213 (Bos taurus, UniProt P02769). Kind of assay: Time domain fluorescence lifetime of the two Trp residues of BSA. Particulars: for τ fluorescence lifetime Trp134 / τ fluorescence lifetime Trp213: 25 μM phenolic. In kind it is binding. A digest of the protocol: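 BSA (3 μM final) mixed with test compound (25 μM) in 0.2 M sodium phosphate with 0.1 M NaCl at pH 3.0, 5.0 or 7.4. Samples vortexed, nitrogen-sparged 20 min, then held 1 h at 22 °C. Time-correlated single-photon counting used 250 nm LED excitation, collecting to 10000 peak counts. Biexponential decay fit gave lifetimes and amplitudes for Trp134 and Trp213.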

For assay [3], the target named is T1, Bovine serum albumin (BSA). Put plainly: Induced circular dichroism spectra of BSA. It is filed as binding. The following applies: 200 μM ligand; 30 μM BSA; pH 7.4. The method in brief:
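BSA at 30 μM in 0.2 M sodium phosphate, pH 7.4, with test compound at 0–200 μM, dissolved from water stocks. CD recorded 355–245 nm in a 1 mm cell under dry nitrogen at 298–301 K. Settings were 12 accumulated scans, 0.5 nm pitch, 1.0 nm bandwidth and 100 nm/min. Buffer spectrum subtracted, and induced CD calculated from sample spectra by the paper's equation.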
On the technique in general: Circular dichroism is widely used to follow secondary structure.

In another assay the test system is BSA Sudlow site I. The following applies: cited from earlier work.
The next assay addresses BSA (Bos taurus, UniProt P02769). In kind it is binding, bovine. The following applies: pH 7.4; TB up to a 50-fold excess.
The subject of a further assay is BSA Sudlow site II. The following applies: cited from earlier work.

Bovine serum albumin (BSA), Trp134 and Trp213, sequence (P02769 25-607): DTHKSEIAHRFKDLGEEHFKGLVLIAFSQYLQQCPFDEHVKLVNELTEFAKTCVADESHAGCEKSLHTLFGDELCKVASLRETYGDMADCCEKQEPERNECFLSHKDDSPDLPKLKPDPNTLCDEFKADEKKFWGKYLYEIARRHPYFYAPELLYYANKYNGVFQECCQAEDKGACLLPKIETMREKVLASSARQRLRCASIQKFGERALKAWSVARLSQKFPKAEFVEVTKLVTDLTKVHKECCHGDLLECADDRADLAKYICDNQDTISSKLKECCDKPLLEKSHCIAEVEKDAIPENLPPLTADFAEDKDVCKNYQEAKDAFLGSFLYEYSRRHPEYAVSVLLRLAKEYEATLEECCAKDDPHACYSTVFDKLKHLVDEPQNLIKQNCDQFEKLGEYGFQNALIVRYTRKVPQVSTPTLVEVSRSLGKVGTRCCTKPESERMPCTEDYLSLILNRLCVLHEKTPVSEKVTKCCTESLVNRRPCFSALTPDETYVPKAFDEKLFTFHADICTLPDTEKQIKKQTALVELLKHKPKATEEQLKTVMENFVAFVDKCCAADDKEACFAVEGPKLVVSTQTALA
T1 sequence (P02769 25-607): as above
BSA, sequence (P02769 25-607): as above

Take `Oc1cc(O)c2c(c1)O[C@H](c1cc(O)c(O)c(O)c1)[C@H](O)C2` [EGC, (−)-Epigallocatechin]: the “Apparent affinity for BSA” value in assay [1] is given as “about 10^3 M^–1”. In addition, the entries for the “KSV (Stern–Volmer constant, BSA fluorescence quenching)” value in assay [1] (pH 3.0), in assay [1] (pH 5.0) and in assay [1] (pH 7.4) were 0.30 × 10^4 M^–1, 0.23 × 10^4 M^–1 and 0.64 × 10^4 M^–1, respectively. The “Change of lifetime of either Trp” value in assay [2] (any pH, 25 μM) is “did not change the lifetime”. The figures for the “τ fluorescence lifetime Trp134” value in assay [2] (pH 3.0), in assay [2] (pH 5.0) and in assay [2] (pH 7.4) were 5.41 ns, 6.58 ns and 6.54 ns, respectively. In addition, the “τ fluorescence lifetime Trp213” value in assay [2] (pH 3.0) is reported as 2.15 ns; in assay [2] (pH 5.0) it was 3.04 ns; in assay [2] (pH 7.4), 2.93 ns. Also, in assay [3], the “Fluctuation of the amplitudes of the induced CD spectra” value was about 0.2 mdeg.
For `COC(=O)c1cc(O)c(O)c(O)c1` [MG, methyl gallate], the figures for the “KSV (Stern–Volmer constant, BSA fluorescence quenching)” value in assay [1] (pH 3.0), in assay [1] (pH 5.0) and in assay [1] (pH 7.4) were 0.85 × 10^4 M^–1, 0.81 × 10^4 M^–1 and 5.4 × 10^4 M^–1, respectively. Further, the “τ fluorescence lifetime Trp134” value came to 5.38 ns in assay [2] (pH 3.0), 6.49 ns in assay [2] (pH 5.0) and 6.29 ns in assay [2] (pH 7.4). The “τ fluorescence lifetime Trp213” value in assay [2] (pH 3.0) stood at 2.11 ns; in assay [2] (pH 5.0), 2.85 ns; in assay [2] (pH 7.4), 2.06 ns. For the same compound, the “Reduction of fluorescence lifetime of Trp213” value in assay [2] (pH 7.4 only, 25 μM) was 30%. Moreover, in assay [3], the “Fluctuation of the amplitudes of the induced CD spectra” value is about 0.2 mdeg.
Consider `CCCCC1C(=O)N(c2ccccc2)N(c2ccccc2)C1=O` [PB, phenylbutazone], for which the “Association constant, Sudlow site I” value with BSA Sudlow site I is on record as 6.2 × 10^5 M^–1.
Regarding `CCCCNC(=O)NS(=O)(=O)c1ccc(C)cc1` [TB, tolbutamide], the “Inhibition of EGCg binding to BSA” value on BSA is reported as “did not inhibit”. In addition, in the assay with BSA Sudlow site I, the “Association constant, Sudlow site I” value is listed as 8.7 × 10^4 M^–1. The “Association constant, Sudlow site II” value in the assay on BSA Sudlow site II was 0.81 × 10^4 M^–1.
